Results as given in ChEMBL document CHEMBL4732053, “Design, synthesis and structure-activity relationship study of novel urea compounds as FGFR1 inhibitors to treat metastatic triple-negative breast cancer” (Eur J Med Chem, 2021).

Legend:
[1] = target: D(2) dopamine receptor (Homo sapiens, UniProt P14416); experiment: Binding affinity to dopamine D2 receptor (unknown origin) at 10 uM
How it was run: (§1)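 Primary radioligand-binding screen by the NIMH Psychoactive Drug Screening Program. Each compound was tested at a final concentration of 10 μM in triplicate or quadruplicate, and % inhibition was recorded. Data are mean ± SEM of four independent experiments. Compounds reaching at least 50% antagonist activity went on to secondary dose-response assays.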

[2] = target: D(3) dopamine receptor (Homo sapiens, UniProt P35462); experiment: Binding affinity to dopamine D3 receptor (unknown origin) at 10 uM; type: ADME; how it was run: as §1
Chain of D(3) dopamine receptor (P35462 whole entry): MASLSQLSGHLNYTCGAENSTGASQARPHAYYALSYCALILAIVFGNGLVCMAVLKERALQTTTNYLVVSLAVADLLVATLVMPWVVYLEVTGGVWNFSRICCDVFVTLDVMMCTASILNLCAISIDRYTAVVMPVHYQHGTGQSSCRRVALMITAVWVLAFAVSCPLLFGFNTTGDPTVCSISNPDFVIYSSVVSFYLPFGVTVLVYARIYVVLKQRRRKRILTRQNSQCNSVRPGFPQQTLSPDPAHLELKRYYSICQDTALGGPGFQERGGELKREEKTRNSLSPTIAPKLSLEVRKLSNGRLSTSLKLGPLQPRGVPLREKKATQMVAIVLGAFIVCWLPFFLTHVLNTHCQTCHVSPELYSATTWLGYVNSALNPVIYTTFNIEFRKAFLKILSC

[3] = target: DAT (sodium-dependent dopamine transporter) (Homo sapiens, UniProt Q01959); experiment: Inhibition of DAT (unknown origin) at 10 uM relative to control; how it was run: as §1
Chain of DAT (sodium-dependent dopamine transporter) (Q01959 whole entry): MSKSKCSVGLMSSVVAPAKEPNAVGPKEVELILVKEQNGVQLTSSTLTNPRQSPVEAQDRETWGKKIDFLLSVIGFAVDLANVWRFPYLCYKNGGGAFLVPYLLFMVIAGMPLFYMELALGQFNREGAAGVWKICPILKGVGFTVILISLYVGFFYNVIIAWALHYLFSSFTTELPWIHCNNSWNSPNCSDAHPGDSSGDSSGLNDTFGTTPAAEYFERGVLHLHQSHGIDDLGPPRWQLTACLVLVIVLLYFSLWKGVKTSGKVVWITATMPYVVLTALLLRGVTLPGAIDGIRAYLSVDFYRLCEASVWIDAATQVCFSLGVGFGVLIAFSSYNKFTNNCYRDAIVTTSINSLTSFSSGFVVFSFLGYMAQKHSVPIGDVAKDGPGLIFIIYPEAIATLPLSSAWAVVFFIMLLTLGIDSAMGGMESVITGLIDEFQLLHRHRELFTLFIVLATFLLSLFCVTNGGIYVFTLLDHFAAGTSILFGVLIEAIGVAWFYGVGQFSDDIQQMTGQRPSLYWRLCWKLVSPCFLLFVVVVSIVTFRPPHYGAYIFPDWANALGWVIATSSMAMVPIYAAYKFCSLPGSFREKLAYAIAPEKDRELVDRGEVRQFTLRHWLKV

[4] = Drug uptake in C57 mouse brain at 10 mg/kg, ip measured after 1 hrs by LC-MS/MS analysis; type: ADME, organism-based; conditions: in vivo
How it was run: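 Eight-week-old male and female C57 mice (~20 g) received a single 10 mg/kg i.p. dose in ethanol 2.5%, DMSO 2.5%, Tween 80 5%, PEG 400 25% and PBS 65%. Brains were taken after cardiac perfusion at 0–48 h. Tissue was homogenized in PBS (1:3 w/v), extracted with acetonitrile containing internal standard, and quantified by LC-MS/MS against matrix-matched calibration curves. n = 2–4.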

[5] = target: D(1A) dopamine receptor (Homo sapiens, UniProt P21728); experiment: Binding affinity to dopamine D1 receptor (unknown origin) at 10 uM; how it was run: as §1
Chain of D(1A) dopamine receptor (P21728 whole entry): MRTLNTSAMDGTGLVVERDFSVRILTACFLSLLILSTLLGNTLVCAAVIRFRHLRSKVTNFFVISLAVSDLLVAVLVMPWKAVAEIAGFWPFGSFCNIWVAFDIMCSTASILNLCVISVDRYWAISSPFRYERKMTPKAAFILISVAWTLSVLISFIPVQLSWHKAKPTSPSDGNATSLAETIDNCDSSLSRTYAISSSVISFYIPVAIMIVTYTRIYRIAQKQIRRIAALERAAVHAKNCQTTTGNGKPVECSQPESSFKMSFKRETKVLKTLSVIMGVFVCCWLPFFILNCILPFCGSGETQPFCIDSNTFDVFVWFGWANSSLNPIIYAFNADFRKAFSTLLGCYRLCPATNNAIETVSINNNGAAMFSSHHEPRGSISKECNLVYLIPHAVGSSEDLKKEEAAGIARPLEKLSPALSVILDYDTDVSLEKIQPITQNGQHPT

[6] = system: MDA-MB-231; experiment: Cytotoxicity against human MDA-MB-231 cells assessed as reduction in cell viability incubated for 48 hrs by MTT assay; type: functional, cell-based; conditions: MDA-MB-231, 48 h
How it was run: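 MTT assay in MDA-MB-231 cells grown in DMEM with 10% heat-inactivated FBS at 37 °C and 5% CO2. Cells were seeded at 8000 per well, left 24 h, then exposed for 48 h to 0–25 μM in DMEM with 2% FBS (final DMSO 0.1%). MTT (0.5 mg/mL) was added for 2 h, formazan was dissolved in DMSO and read at 570 nm. Runs were in triplicate and IC50 was derived from the curves.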

[7] = target: Sodium-dependent dopamine transporter (Homo sapiens, UniProt Q01959); experiment: Inhibition of DAT (unknown origin)
Chain of Sodium-dependent dopamine transporter (Q01959 whole entry): as the sequence (Q01959 whole entry) above

[8] = target: Histamine H1 receptor (Homo sapiens, UniProt P35367); experiment: Inhibition of H1R (unknown origin)
Chain of Histamine H1 receptor (P35367 whole entry): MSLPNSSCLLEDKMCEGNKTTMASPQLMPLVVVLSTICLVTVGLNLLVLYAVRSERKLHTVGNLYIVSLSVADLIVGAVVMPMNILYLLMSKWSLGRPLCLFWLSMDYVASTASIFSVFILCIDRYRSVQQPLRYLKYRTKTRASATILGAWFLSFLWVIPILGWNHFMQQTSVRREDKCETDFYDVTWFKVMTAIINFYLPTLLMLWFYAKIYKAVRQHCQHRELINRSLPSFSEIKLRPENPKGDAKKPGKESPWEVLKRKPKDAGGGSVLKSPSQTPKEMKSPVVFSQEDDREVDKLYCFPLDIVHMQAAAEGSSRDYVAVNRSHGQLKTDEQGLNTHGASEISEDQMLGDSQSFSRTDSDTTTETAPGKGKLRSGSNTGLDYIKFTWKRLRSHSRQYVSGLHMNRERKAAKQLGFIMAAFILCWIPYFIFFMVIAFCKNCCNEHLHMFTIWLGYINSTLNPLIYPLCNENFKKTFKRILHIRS

[9] = target: T1, D(4) dopamine receptor (Homo sapiens, UniProt P21917); experiment: Binding affinity to dopamine D4 receptor (unknown origin) at 10 uM; how it was run: as §1
T1 sequence (P21917 whole entry): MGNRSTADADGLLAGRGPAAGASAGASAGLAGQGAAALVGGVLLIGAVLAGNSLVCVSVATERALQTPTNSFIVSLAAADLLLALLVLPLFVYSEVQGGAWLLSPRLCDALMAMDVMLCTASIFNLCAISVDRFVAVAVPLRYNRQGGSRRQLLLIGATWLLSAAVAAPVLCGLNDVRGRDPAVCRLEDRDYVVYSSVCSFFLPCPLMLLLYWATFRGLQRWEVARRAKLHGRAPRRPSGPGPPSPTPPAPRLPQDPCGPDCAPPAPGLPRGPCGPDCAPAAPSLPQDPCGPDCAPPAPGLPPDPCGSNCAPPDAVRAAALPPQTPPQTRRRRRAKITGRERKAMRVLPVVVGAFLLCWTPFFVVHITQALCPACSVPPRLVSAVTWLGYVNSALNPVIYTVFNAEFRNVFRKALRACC

[10] = target: D(1B) dopamine receptor (Homo sapiens, UniProt P21918); experiment: Binding affinity to dopamine D5 receptor (unknown origin) at 10 uM; how it was run: as §1
Chain of D(1B) dopamine receptor (P21918 whole entry): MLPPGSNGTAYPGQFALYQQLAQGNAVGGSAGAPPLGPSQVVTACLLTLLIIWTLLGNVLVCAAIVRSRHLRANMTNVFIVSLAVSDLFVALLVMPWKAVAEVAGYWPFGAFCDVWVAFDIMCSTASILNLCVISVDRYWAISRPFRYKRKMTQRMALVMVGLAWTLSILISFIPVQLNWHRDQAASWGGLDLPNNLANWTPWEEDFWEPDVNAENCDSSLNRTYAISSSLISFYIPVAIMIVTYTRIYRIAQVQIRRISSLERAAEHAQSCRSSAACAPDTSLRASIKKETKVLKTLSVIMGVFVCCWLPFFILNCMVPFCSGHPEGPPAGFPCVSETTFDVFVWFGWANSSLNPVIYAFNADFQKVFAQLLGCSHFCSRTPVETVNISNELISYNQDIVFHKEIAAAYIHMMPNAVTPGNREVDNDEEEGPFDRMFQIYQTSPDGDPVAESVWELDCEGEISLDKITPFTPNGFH

Chain of D(2) dopamine receptor (P14416 whole entry): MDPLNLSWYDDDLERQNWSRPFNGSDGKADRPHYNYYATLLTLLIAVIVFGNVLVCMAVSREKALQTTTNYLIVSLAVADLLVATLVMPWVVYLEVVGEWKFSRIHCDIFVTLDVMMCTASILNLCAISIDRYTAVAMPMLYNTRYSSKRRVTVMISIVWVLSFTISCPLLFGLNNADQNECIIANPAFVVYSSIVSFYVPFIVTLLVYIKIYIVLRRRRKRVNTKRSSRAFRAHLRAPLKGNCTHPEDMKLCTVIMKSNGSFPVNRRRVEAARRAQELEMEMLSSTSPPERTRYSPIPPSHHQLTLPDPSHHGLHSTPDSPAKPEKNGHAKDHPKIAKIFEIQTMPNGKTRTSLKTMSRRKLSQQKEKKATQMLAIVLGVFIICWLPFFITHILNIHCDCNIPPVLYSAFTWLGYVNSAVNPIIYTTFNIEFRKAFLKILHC

O=C(NCCCCC(c1ccc(F)cc1)c1ccc(F)cc1)Nc1ccc(Cl)cc1
Activity [1]: Not Active | Activity [2]: Not Active | inhibition at 10 µM [3]: 82% | Drug uptake [4]: Active | Activity [5]: Not Active | IC50 [6]: 7.68 µM | Ki [7]: 15 nM | inhibition (INH) [8]: Active | Activity [9]: Not Active | Activity [10]: Not Active
